From ChEMBL document CHEMBL1130028, “A comparison of structure-activity relationships between spermidine and spermine analogue antineoplastics” (J Med Chem, 1997)

Tests used:
[1] = test system: L1210; test: Percentage of spermidine after 48 hr of exposure to the compound (500(150)uM ) in L1210 cells; type: functional, Mus musculus
In short: (§1)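 Log-phase L1210 cells were treated for 48 h with analogue at two concentrations. Cells were washed twice in cold RPMI-1640 and extracted with 0.6 N HClO4. Putrescine, spermidine and spermine were quantified by HPLC of dansyl derivatives and given as percent of untreated controls. Runs were in triplicate with untreated controls.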

[2] = test system: L1210; test: Percentage of spermine after 48 hr exposure to the compound (500(150)uM ) in L1210 cells; type: functional, Mus musculus
In short: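 Log-phase murine L1210 leukemia cells (RPMI-1640, 10% fetal calf serum or NuSerum, HEPES-MOPS buffer, 1 mM aminoguanidine) exposed 48 h to analogue at two concentrations. Cells washed twice in cold RPMI-1640 and extracted with 0.6 N HClO4. Spermine in extracts quantified by HPLC of DANSYL derivatives and expressed as percent of untreated controls. Triplicate flasks per condition.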

[3] = molecular target: T1, S-adenosylmethionine decarboxylase proenzyme 1 (Mus musculus) (UniProt P0DMN7); test: Effect on S-Adenosyl-methionine decarboxylase (AdoMetDC) tested at 1 uM at 6 hour in L1210 cells; type: functional, cell-based
T1 sequence (whole entry): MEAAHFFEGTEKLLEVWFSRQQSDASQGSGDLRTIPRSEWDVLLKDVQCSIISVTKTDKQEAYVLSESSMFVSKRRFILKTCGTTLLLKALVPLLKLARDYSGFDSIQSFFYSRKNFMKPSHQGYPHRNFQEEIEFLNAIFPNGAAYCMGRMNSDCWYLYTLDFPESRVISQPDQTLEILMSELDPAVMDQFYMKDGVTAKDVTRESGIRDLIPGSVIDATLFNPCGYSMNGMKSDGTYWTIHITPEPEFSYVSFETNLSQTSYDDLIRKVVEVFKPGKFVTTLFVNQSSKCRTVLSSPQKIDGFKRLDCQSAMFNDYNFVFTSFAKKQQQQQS
In short: (§2)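 L1210 cells were exposed to 1 μM analogue, for 4 h (ODC) or 6 h (AdoMetDC). Activity was measured as 14CO2 released from [14C]carboxyl-labelled L-ornithine (ODC) or S-adenosyl-L-methionine (AdoMetDC) and given as percent of untreated control. Each run included DEHSPM-treated positive controls. Values are the mean of at least three experiments.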

[4] = The chronic lethal dose administered as intraperitoneal injection; type: ADME; details: mouse, ip
In short: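 Female CD-1 mice, 10–12 weeks old. Analogue given as hydrochloride salt by ip injection three times daily for 6 days (18 doses). Appetite, weight and appearance monitored daily, and lethality scored 10 days after the final dose.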

[5] = test system: L1210; test: Percentage of spermine after 48 hr exposure to the compound (100(30)uM ) in L1210 cells; type: functional, Mus musculus; in short: as §1
[6] = test system: L1210; test: Percentage of spermidine after 48 hr of exposure to the compound (100(30)uM ) in L1210 cells; type: functional, Mus musculus; in short: as §1
[7] = test system: L1210; test: Percentage of putrescine after 48 hr exposure to the compound (100(30)uM ) in L1210 cells; type: functional, Mus musculus; in short: as §1
[8] = Binding affinity values for polyamine transporter was determined
[9] = test system: L1210; test: Intracellular levels in L1210 cells following 500 uM exposure.; type: functional, Mus musculus
In short: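 L1210 cells were grown 48 h in medium containing 500 μM analogue. Cellular contents were analysed by HPLC of dansyl derivatives and given as pmol/10^6 cells, as parent drug and metabolites with the % of total drug in the cell.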

[10] = molecular target: Spermidine/spermine N(1)-acetyltransferase (SAT) (Mus musculus) (UniProt Q6P8J2+P48026); test: Effect on Spermidine/Spermine-Acetyltransferase (SSAT ) at 10 uM at 48 hour in L1210 cells; type: functional, cell-based
In short: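 L1210 cells were exposed to 10 μM triamine for 48 h. SSAT activity was taken as [14C]N1-acetylspermidine formed from spermidine and [14C]acetyl-CoA, given as percent of untreated control. DENSPM-treated cells served as positive control. Values are the mean of at least three experiments.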

[11] = Effect on ornithine decarboxylase (ODC) tested at 1 uM at 4 hour in L1210 cells; type: functional, Mus musculus; in short: as §2
[12] = test system: L1210; test: Growth inhibitory activity against L1210 cells (48h); type: functional, cell-based; details: Mus musculus, L1210, 48 h
In short: (§3)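 Murine L1210 leukemia cells were kept in log growth in RPMI-1640 with 10% fetal calf serum or NuSerum, HEPES-MOPS buffer and 1 mM aminoguanidine. IC50 is the concentration giving 50% of untreated control growth, as the mean of at least two experiments.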

[13] = test system: L1210; test: Growth inhibitory activity against L1210 cells (96h); type: functional, cell-based; details: Mus musculus, L1210, 96 h; in short: as §3
[14] = test system: L1210; test: Percentage of putrescine after 48 hr exposure to the compound (500(150)uM ) in L1210 cells; type: functional, Mus musculus; in short: as §1
[15] = test system: L1210; test: Percentage of spermine after 48 hr exposure to the compound (3(0.3)uM ) in L1210 cells; type: functional, Mus musculus; in short: as §1
[16] = test system: L1210; test: Percentage of spermine after 48 hr exposure to the compound (15(1.5)uM ) in L1210 cells; type: functional, Mus musculus; in short: as §1
[17] = test system: L1210; test: Percentage of spermidine after 48 hr of exposure to the compound (3(0.3)uM ) in L1210 cells; type: functional, Mus musculus; in short: as §1
[18] = test system: L1210; test: Percentage of spermidine after 48 hr of exposure to the compound (15(1.5)uM ) in L1210 cells; type: functional, Mus musculus; in short: as §1
[19] = test system: L1210; test: Percentage of putrescine after 48 hr exposure to the compound (3(0.3)uM ) in L1210 cells; type: functional, Mus musculus; in short: as §1
[20] = test system: L1210; test: Percentage of putrescine after 48 hr exposure to the compound (15(1.5)uM ) in L1210 cells; type: functional, Mus musculus; in short: as §1
[21] = test system: L1210; test: Percentage of putrescine after 48 hr exposure to the compound (4.5 uM ) in L1210 cells; type: functional, Mus musculus
In short: (§4)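 Murine L1210 leukemia cells in log-phase growth (RPMI-1640, 10% fetal calf serum or NuSerum, HEPES-MOPS, 1 mM aminoguanidine) exposed to analogue for 48 h. Cells washed twice with cold RPMI-1640 and extracted with 0.6 N HClO4. PUT, SPD and SPM measured by HPLC of DANSYL derivatives and given as percent of untreated controls. Triplicate flasks per experiment.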

[22] = test system: L1210; test: Percentage of spermidine after 48 hr of exposure to the compound (0.9 uM ) in L1210 cells; type: functional, Mus musculus; in short: as §4
[23] = test system: L1210; test: Percentage of putrescine after 48 hr exposure to the compound (0.9 uM ) in L1210 cells; type: functional, Mus musculus; in short: as §4
[24] = test system: L1210; test: Percentage of spermidine after 48 hr of exposure to the compound (4.5 uM ) in L1210 cells; type: functional, Mus musculus; in short: as §4
[25] = test system: L1210; test: Percentage of spermine after 48 hr exposure to the compound (4.5 uM ) in L1210 cells; type: functional, Mus musculus; in short: as §4
[26] = test system: L1210; test: Percentage of putrescine after 48 hr exposure to the compound (10 uM ) in L1210 cells; type: functional, Mus musculus; in short: as §1
[27] = test system: L1210; test: Percentage of spermidine after 48 hr of exposure to the compound (10 uM ) in L1210 cells; type: functional, Mus musculus; in short: as §1
[28] = test system: L1210; test: Percentage of putrescine after 48 hr exposure to the compound (2 uM ) in L1210 cells; type: functional, Mus musculus; in short: as §1
[29] = test system: L1210; test: Percentage of spermidine after 48 hr of exposure to the compound (2 uM ) in L1210 cells; type: functional, Mus musculus; in short: as §1

Sequence of Spermidine/spermine N(1)-acetyltransferase (SAT) (Mus musculus) (P48026 whole entry, looked up): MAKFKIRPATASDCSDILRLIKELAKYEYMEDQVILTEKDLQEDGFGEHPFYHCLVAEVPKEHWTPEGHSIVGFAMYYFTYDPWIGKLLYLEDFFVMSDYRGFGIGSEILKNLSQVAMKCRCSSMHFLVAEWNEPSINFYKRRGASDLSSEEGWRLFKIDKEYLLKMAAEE
Sequence of Spermidine/spermine N(1)-acetyltransferase (SAT) (Mus musculus) (Q6P8J2 whole entry, looked up): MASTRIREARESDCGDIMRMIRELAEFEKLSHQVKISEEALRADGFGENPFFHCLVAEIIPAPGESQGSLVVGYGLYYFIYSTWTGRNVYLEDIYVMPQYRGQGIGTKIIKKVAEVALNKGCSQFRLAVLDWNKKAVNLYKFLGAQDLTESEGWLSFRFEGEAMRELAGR

Structure (SMILES)	AdoMetDC [3]	LD50 [4]	Ki [8]	Picoequivalents of amine/10e6 cells [9]	SSAT [10]	ODC [11]	IC50 [12]	IC50 [13]	other results
CCNCCCCNCCCNCC	68%	426 mg/kg/day	19 µM	14050	1380%	30%	100 µM	0.7 µM	Polyamine [1]: 0%; Polyamine [2]: 55%; Polyamine [5]: 74%; Polyamine [6]: 5%; Polyamine [7]: 0%; Polyamine [14]: 0%
CCNCCCCCNCCCCNCC	70%	375 mg/kg/day	64 µM	14590	120%	100%	4.5 µM	0.2 µM	Polyamine [15]: 99%; Polyamine [16]: 98%; Polyamine [17]: 47%; Polyamine [18]: 18%; Polyamine [19]: 0%; Polyamine [20]: 0%
NCCCNCCCN [NORSPERMIDINE]	62%	–	7.2 µM	–	150%	11%	0.9 µM	0.5 µM	Polyamine [21]: 0%; Polyamine [22]: 44%; Polyamine [23]: 38%; Polyamine [24]: 12%; Polyamine [25]: 83%
CNCCCCCNCCCCNC	71%	–	21 µM	20810	130%	56%	2 µM	0.12 µM	Polyamine [26]: 0%; Polyamine [27]: 18%; Polyamine [28]: 0%; Polyamine [29]: 33%
